Published values pooled from the literature.
Lines come from different studies, so protocols differ.
CYP2C19: Cytochrome P450 2C19 (CYP2C19, Homo sapiens, UniProt P33261)

`C[C@H](O)c1cc(C(=O)N[C@@H](C)Cn2ccc(-c3ccc(C#N)c(Cl)c3)n2)n[nH]1` has an IC50 of over 100 µM (UDP-glucuronosyltransferase 1A4 (UGT1A4, Homo sapiens, UniProt P22310); enzyme activity, inhibitor; human, liver microsomes).
The inhibition of `NC(=O)C1CCCN1C(=O)Cc1ccc(N(CCCO)Cc2cnc3nc(N)nc(N)c3n2)cc1` (stereo not drawn) is reported as -4.55% (CYP2C19; enzyme activity, inhibitor, luciferase; 10 µM).
`COc1cc2c3c(n(CCCN4CCOCC4)c(=O)c2cc1OC)-c1cc2c(cc1C3=O)OCO2` gave a Cmax of 75.7 ng/mL (female beagle dog, plasma; intravenous, 10 mg/m², infusion).
`[11CH3]Oc1cccc(CCc2cc(O)c(=O)[nH]n2)c1` gave a tracer uptake of 0.43 %ID/g (ATP-dependent translocase ABCB1 (Abcb1a, Mus musculus, UniProt P21447); mouse, brain; 5 min).
With `COC(=O)C1CCN(C(=O)c2ccc(N(CCO)Cc3cnc4nc(N)nc(N)c4n3)cc2)CC1` the inhibition was -24.5% (CYP2C19; enzyme activity, inhibitor, luciferase; 10 µM).
The CC50 of `N=C(N)NCc1ccc(NC(=O)c2ccc(C(=O)Nc3cnc(C4=CCN(C(=N)N)CC4)cn3)cc2)cc1` is reported as over 585 µM (NIH3T3; cell growth or viability, MTS; 24 h).
The inhibition of `COC(=O)C1CCN(C(=O)c2ccc(N(Cc3ccccc3)Cc3cnc4nc(N)nc(N)c4n3)cc2)CC1` is reported as 107% (CYP2C19; enzyme activity, inhibitor, luciferase; 10 µM).
For `N=C(N)NCc1ccc(NC(=O)c2ccc(C(=O)Nc3ccc(C4=CCN(C(=N)N)CC4)cc3)nc2)cc1`, the CC50 was over 117 µM (NIH3T3; cell growth or viability, MTS; 24 h).
For `CCOC(=O)C1CCCN1C(=O)c1ccc(NCc2cnc3nc(N)nc(N)c3n2)cc1` (stereo not drawn), the inhibition was -16.2% (CYP2C19; enzyme activity, inhibitor, luciferase; 10 µM).
`N=C(N)N1CC=C(c2coc(C(=O)Nc3ccc(C4=CCN(C(=N)N)CC4)c(F)c3)c2)CC1` gave a CC50 of 68 µM (NIH3T3; cell growth or viability, MTS; 24 h).
`C=CC(=O)N1CC2CC(n3nc(-c4ccc(C(=O)Nc5ccccn5)cc4)c4c(N)ncnc43)CC2C1` (stereo not drawn) has a Tmax of 2 h (male Wistar rat, plasma; oral, 10 mg/kg).
For `C[C@@H]1C[C@@H](c2ccc(Br)cc2)c2c(cc3ccccn23)C(=O)O1` (racemic), the CC50 was over 100 µM (HFF-1; cell growth or viability, resazurin; 72 h).
